From the array DNA melting data of Ke et al. (doi:10.1101/2024.01.08.574731)

Experiments:
[1] = folding enthalpy; higher = less favourable; fluorescence melt of hairpins on a sequencing array, two-state fit; details: sodium 0.088 M
Procedure, shortened: (§1)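 Hairpins were imaged by Cy3 fluorescence on a sequenced MiSeq flow cell with annealed Cy3 and quencher oligos, in 50 mM Na-HEPES pH 8.0, 25 mM NaCl, in 2.5 °C steps up to 60 °C. Bootstrapped two-state fits of normalised signals gave melting temperature and folding enthalpy. Four replicates were combined by inverse variance, and fitted temperatures were raised by 9.35 °C to match UV melts.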

[2] = melting temperature; fluorescence melt of hairpins on a sequencing array, two-state fit, raised by 9.35 °C to match UV melts; details: sodium 0.088 M
Procedure, shortened: as §1

Row | Sequence | folding enthalpy [1] [kcal/mol] | Tm [2] [°C]
1 | GATAACGAAAGTTAATC ((((((....))).))) | -15.4 | 30.7
2 | GATAACGAAAGTTCATC ((((((....))).))) | -10.4 | 26.2
3 | GATAACGAAAGTTGTATC ((((((....)))..))) | -18.9 | 26.9
4 | GATAACGAAAGTTTATC ((((((....))).))) | -14.2 | 31.8
5 | GATAACGGAAACGTCATC (((.(((....))).))) | -19.3 | 31.4
6 | GATAAGCGAAAGCTAATC (((.(((....))).))) | -16.8 | 41.5
7 | GATAAGCGAAAGCTATC (((.(((....)))))) | -14.7 | 42.8
8 | GATAAGCGAAAGCTCATC (((.(((....))).))) | -15.9 | 33.8
9 | GATAAGGAAACTTATC ((((((....)))))) | -26.8 | 40.1
10 | GATACAGCGAAAGCTATC (((..(((....)))))) | -10.4 | 26.2
11 | GATACAGGAAACTGTATC (((((((....))))))) | -42.9 | 54
12 | GATACCCCGAAAGGGATC (((..(((....)))))) | -12.4 | 33.3
13 | GATACCGAAAGGTGGATC ((((((....)))..))) | -13 | 30.2
14 | GATACCGCGAAAGCGATC (((..(((....)))))) | -7.65 | 23
15 | GATACCGGAAACGGCATC (((.(((....))).))) | -25 | 43.8
16 | GATACGCGAAAGCGCATC (((.(((....))).))) | -20.2 | 46.4
17 | GATACGCGAAAGCGGATC (((.(((....))).))) | -29.3 | 66
18 | GATACTGGAAACAGCATC (((.(((....))).))) | -27.5 | 34.2
19 | GATACTGGAAACAGTGTC ((.((((....)))).)) | -25.9 | 44.7
20 | GATAGAGAAATCTATC ((((((....)))))) | -21.5 | 36.8
21 | GATAGCCGAAAGGCAATC (((.(((....))).))) | -19.1 | 46
22 | GATAGCGGAAACGTTATC ((((.((....)).)))) | -34.8 | 42.3
23 | GATAGCGGAAACGTTGTC ((.(.((....)).).)) | -16.1 | 27.5
24 | GATAGGAAACTATC (((((....))))) | -15.4 | 40.2

Row | Sequence | folding enthalpy [1] [kcal/mol] | Tm [2] [°C]
25 | GATAGGACGAAAGTCATC (((..(((....)))))) | -7.28 | 25.2
26 | GATAGGCGAAAGCCATC (((.(((....)))))) | -12.6 | 40.3
27 | GATAGGGAAACCTATC ((((((....)))))) | -34.7 | 47.6
28 | GATAGGGGAAACCCCATC (((.(((....))).))) | -16.9 | 35.6
29 | GATAGGGGAAACCCTATC (((((((....))))))) | -42 | 54.9
30 | GATATACGAAAGTACATC (((.(((....))).))) | -27.2 | 30.5
31 | GATATACGAAAGTAGATC (((.(((....))).))) | -31.1 | 44.1
32 | GATATGCGAAAGCAAATC (((.(((....))).))) | -24.3 | 40.1
33 | GATATGCGAAAGCACATC (((.(((....))).))) | -19.1 | 39.3
34 | GATATGGCGAAAGCCATC (((..(((....)))))) | -7.03 | 34.2
35 | GATCAAAAGATTGATC ((((((....)))))) | -20.6 | 33.3
36 | GATCAAACGATTGATC ((((((....)))))) | -25.3 | 39.9
37 | GATCAAACGGTTGATC ((((((....)))))) | -36 | 44.2
38 | GATCAAACGTTTGATC ((((((....)))))) | -41.4 | 51
39 | GATCAAACTCTTGATC ((((((....)))))) | -33.9 | 40.5
40 | GATCAAACTTTGATC ((((((...)))))) | -31.6 | 41.9
41 | GATCAAAGCCTTGATC ((((((....)))))) | -28.4 | 44.1
42 | GATCAAAGGTTGATC ((((((...)))))) | -27.2 | 40
43 | GATCAAAGTTTGATC ((((((...)))))) | -27.1 | 42.7
44 | GATCAAATAGTTGATC ((((((....)))))) | -29.5 | 37.9
45 | GATCAAATATTTGATC ((((((....)))))) | -48.2 | 47.1
46 | GATCAAATCCTTGATC ((((((....)))))) | -35.8 | 42.1
47 | GATCAAATCGTTGATC ((((((....)))))) | -30.6 | 42.4
48 | GATCAAATCTTTGATC ((((((....)))))) | -30.3 | 47.7

Row | Sequence | folding enthalpy [1] [kcal/mol] | Tm [2] [°C]
49 | GATCAAATGATTGATC ((((((....)))))) | -26.2 | 35.8
50 | GATCAAATGTTGATC ((((((...)))))) | -26.6 | 41.2
51 | GATCAAATTTTTGATC ((((((....)))))) | -39 | 47.7
52 | GATCAACACTTTGATC ((((((....)))))) | -37.8 | 47.6
53 | GATCAACAGTTTGATC ((((((....)))))) | -31.2 | 41.3
54 | GATCAACCAGTTGATC ((((((....)))))) | -41.9 | 50.4
55 | GATCAACCATTTGATC ((((((....)))))) | -32.8 | 42.3
56 | GATCAACCCTTTGATC ((((((....)))))) | -39.2 | 46.1
57 | GATCAACCTATTGATC ((((((....)))))) | -29 | 41.5
58 | GATCAACGAAAGTTAATC (((.(((....))).))) | -11.7 | 27.8
59 | GATCAACGAAAGTTATC (((.(((....)))))) | -9.84 | 25.4
60 | GATCAACGCGTTGATC ((((((....)))))) | -54.2 | 59.5
61 | GATCAACGGATTGATC ((((((....)))))) | -28 | 39.5
62 | GATCAACGTTTGATC ((((((...)))))) | -26.1 | 40.1
63 | GATCAACTGCTTGATC ((((((....)))))) | -31.5 | 44
64 | GATCAACTTTTTGATC ((((((....)))))) | -37.8 | 43.3
65 | GATCAAGATTTTGATC ((((((....)))))) | -28.5 | 44.5
66 | GATCAAGCCTTGATC ((((((...)))))) | -26.1 | 44.1
67 | GATCAAGCCTTTGATC ((((((....)))))) | -40.7 | 49.2
68 | GATCAAGCGATTGATC ((((((....)))))) | -39.6 | 48
69 | GATCAAGCTCTTGATC ((((((....)))))) | -38.9 | 48.3
70 | GATCAAGGATTTGATC ((((((....)))))) | -29.8 | 49.1
71 | GATCAAGGTCTTGATC ((((((....)))))) | -37.5 | 48.6
72 | GATCAAGTCCTTGATC ((((((....)))))) | -38.2 | 49.7

Row | Sequence | folding enthalpy [1] [kcal/mol] | Tm [2] [°C]
73 | GATCAAGTGTTGATC ((((((...)))))) | -32 | 40.9
74 | GATCAAGTGTTTGATC ((((((....)))))) | -31.8 | 43.5
75 | GATCAAGTTATTGATC ((((((....)))))) | -35.8 | 49.8
76 | GATCAAGTTTTGATC ((((((...)))))) | -29.4 | 45.4
77 | GATCAATAACTTGATC ((((((....)))))) | -31.6 | 39.4
78 | GATCAATAGCTTGATC ((((((....)))))) | -29.6 | 40.5
79 | GATCAATCAATTGATC ((((((....)))))) | -36 | 45
80 | GATCAATCCGTTGATC ((((((....)))))) | -32.5 | 47
81 | GATCAATCTTTTGATC ((((((....)))))) | -34.1 | 46.5
82 | GATCAATGATTTGATC ((((((....)))))) | -32.7 | 44.8
83 | GATCAATGCGTTGATC ((((((....)))))) | -45.6 | 50.9
84 | GATCAATGCTTGATC ((((((...)))))) | -28.5 | 43.2
85 | GATCAATGCTTTGATC ((((((....)))))) | -39.7 | 47.5
86 | GATCAATGTATTGATC ((((((....)))))) | -41.1 | 51
87 | GATCAATTGTTTGATC ((((((....)))))) | -35.9 | 46.1
88 | GATCACAAGGTGATC ((((((...)))))) | -38.4 | 58.4
89 | GATCACACAGGTGATC ((((((....)))))) | -44.3 | 54.5
90 | GATCACACATGTGATC ((((((....)))))) | -38.1 | 57.9
91 | GATCACACCTGTGATC ((((((....)))))) | -47.3 | 57.2
92 | GATCACACGAAAGTGATC (((..(((....)))))) | -34.3 | 48.8
93 | GATCACAGCCGTGATC ((((((....)))))) | -44.6 | 57.8
94 | GATCACAGGAGTGATC ((((((....)))))) | -38.2 | 54.8
